From PubChem
Compounds with a hit are over-represented: about 3.8% of the library has one in this group of screens.
Exocytosis inh = LAMP-1 surface exposure blockers, TALL-104 cells – cell-based, flow cytometry, MLPCN library, primary screen. TALL-104 LAMP-1 surface exposure; cells stimulated with thapsigargin and PMA. inhibition, % at 10 µM. 360,000 tested, 0.66% active. AID 651702, 2012;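 active means inhibition above about 55%, limit read from the data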
MPTP block = mitochondrial permeability transition pore inhibitors, primary screen, biochemical, isolated mouse mitochondria, absorbance | Ca2+ swelling absorbance, 30 min | inhibition, % at 10 µM | 360,000 tested, 1.4% active;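 active means inhibition of 50% or more, scaled per plate between neutral and stimulator controls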
B2AR ag = beta2AR agonists driving receptor internalization, primary screen, cell-based, FAP fluorogen, flow cytometry; AID 504454, 2011; 340,000 tested, 0.43% active; Am2.2-beta2AR cells; Beta-2 adrenergic receptor (Homo sapiens), P07550; response, % (no concentration beside the values);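 active means response above a set limit, near 3 SD of response in nonfluorescent compounds, cut at about 42% in these data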
Target sequence (P07550 whole entry, looked up): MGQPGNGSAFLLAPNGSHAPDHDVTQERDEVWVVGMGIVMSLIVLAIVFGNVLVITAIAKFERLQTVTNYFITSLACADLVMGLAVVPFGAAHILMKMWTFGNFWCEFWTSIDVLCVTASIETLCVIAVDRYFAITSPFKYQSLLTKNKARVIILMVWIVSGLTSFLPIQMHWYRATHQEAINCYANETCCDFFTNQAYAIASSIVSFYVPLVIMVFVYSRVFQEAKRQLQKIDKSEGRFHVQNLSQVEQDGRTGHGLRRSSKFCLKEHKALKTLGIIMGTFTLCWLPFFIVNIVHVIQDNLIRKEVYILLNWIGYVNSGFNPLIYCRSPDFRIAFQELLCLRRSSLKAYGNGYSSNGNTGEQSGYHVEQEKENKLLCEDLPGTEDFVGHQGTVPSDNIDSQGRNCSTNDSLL
rCAG binder-1 = binders of r(CAG) RNA repeats, primary screen, biochemical, fluorescence | r(CAG) RNA repeat, TO-PRO-1 dye displacement fluorescence | inhibition, % at 3 µM | 370,000 tested, 1.3% active | AID 651821, 2012;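 active means inhibition above the plate cutoff, the mean of all test compounds on that plate plus 3 SD, cut at about 35% in these data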;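 further: higher means more dye released from RNA so lower well fluorescence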
T cell HTS = modulators of CD8 T cell-vesicle binding, primary screen, mouse 2C CD8+ T cells, flow cytometry | 2C CD8+ T cell-vesicle binding; stronger effect = lower value | response (vesicle binding), % at 7 µM | 330,000 tested, 0.068% active;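 active means response, share of CD8 T cells binding vesicles, and their 90th percentile fluorescence all below set limits, cut at about 80% in these data, passing the limit was not always enough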;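 further: values below 100% mean blocked vesicle binding to the CD8+ T cells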
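incubation = binding step 1.5 h, 37 °C, antibody labelling 20 min, ice | test system = 2C mouse CD8+ T cells | read-out basis = percent CD8+ FL2 mean versus row control | controls = Peptide-free naked vesicles (low) and QL9 vesicles with 0.7% DMSO vehicle (high) | detection = flow cytometry of vesicle-bound cells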
V-ATPase pHluor = regulators of yeast V-ATPase proton pumping, primary screen, pHLuorin cytosolic pH fluorescence | 350,000 tested, 0.37% active | response, % at 10 µM | S. cerevisiae; in the data active means response mostly above about 7.3%, no sharp cut-off; inactive means mostly below about 5.4%; further: actives read high
rCAG bind conf = small molecules binding CAG repeat RNA – biochemical, fluorescence, confirmation; shares compounds with rCAG binder-1; r(CAG) RNA repeat, TO-PRO-1 dye displacement fluorescence; inhibition, % at 3 µM; 4,300 tested, 70% active;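 active means inhibition above a per-plate cutoff, the mean inhibition of sample wells plus 3 SD, cut at about 35% in these data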;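 further: loss of TO-PRO-1 fluorescence as compound displaces dye from 1x1 AA loop RNA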
DNA CAG counter = displacement of TO-PRO-1 from CAG DNA duplex, counter-screen for rCAG RNA repeat binder project, biochemical, fluorescence, TO-PRO-1 dye, d(CAG) DNA oligo; d(CAG) DNA oligo TO-PRO-1 dye displacement; 4,300 tested, 94% active; inhibition, % at 3 µM; shares compounds with rCAG binder-1;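 active means inhibition above its plate's cutoff, the mean test-well inhibition plus 3 SD, cut at about 4.8% in these data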;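 further: hits displace the dye from DNA and so lower well fluorescence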
DNA CAG DR = inhibitors of DNA CAG/GTC TO-PRO-1 complex, dose response, counter-screen for rCAG RNA repeat binder project, biochemical, fluorescence, TO-PRO-1 dye; DNA CAG/GTC duplex TO-PRO-1 dye displacement fluorescence; IC50, µM; 250 tested, 20% active; shares compounds with rCAG binder-1; AID 686960, 2013; in the data active means IC50 below about 10 µM
dCAG DNA bind = TO-PRO-1 dye complex inhibitors on d(CAG) DNA, dose response, counter-screen, biochemical, fluorescence, late stage; shares compounds with rCAG binder-1; d(CAG) DNA duplex TO-PRO-1 dye displacement; IC50, µM; 30 tested, 80% active
rCAG binder-2 = molecules binding r(CAG) RNA repeats, late stage dose response, late-stage follow-up, biochemical, fluorescence, dose response, powder samples. IC50, µM. shares compounds with rCAG binder-1. 30 tested, 100% active. AID 720651, 2013. r(CAG) RNA TO-PRO-1 dye displacement
Large screens that a line does not name were inactive (follow-up assays come after a bar, where shown). Unless noted, how the calls were made is not given here.

C=CCOC(=O)c1cc(-c2ccc(/C=C3\C(=O)NC(=O)C(C#N)=C3C)o2)ccc1Cl	rCAG binder-1 63 (no result: T cell HTS) | rCAG bind conf 87 | DNA CAG counter 51
O=C(NCCc1ccccc1)OCc1cn(Cc2ccc(Cl)cc2)nn1	none (no result: Exocytosis inh, MPTP block, B2AR ag, T cell HTS, V-ATPase pHluor)
CCc1c(O)nc(SCC(=O)Nc2c(C)cccc2C)n(-c2ccc(F)cc2)c1=O	none (no result: B2AR ag, T cell HTS)
COC(=O)C1CN(CCc2ccccc2)CCS(=O)(=O)N1Cc1ccccc1 (stereo not drawn)	none (no result: Exocytosis inh, MPTP block, B2AR ag, T cell HTS, V-ATPase pHluor)
CCOC(=O)[C@]12CCCC3=C1N(CCC3)C(=O)[C@@H](CC(=O)N1CCOCC1)C2	none (no result: Exocytosis inh, MPTP block, B2AR ag, T cell HTS, V-ATPase pHluor)
CCOC(=O)c1c(NC(=O)C(C)Sc2nnc(C)c(=O)[nH]2)sc2c1CCCC2 (stereo not drawn)	rCAG binder-1 69.1 | rCAG bind conf 66.1 | DNA CAG counter 30.0
Oc1ccc(/C=N/N2CCN(C3c4ccccc4-c4ccccc43)CC2)cc1	none
Cn1c(SCC(=O)Nc2nccs2)nnc1-c1ccc(S(=O)(=O)N2CCCC2)cc1	none
COCC(=O)N[C@H]1C[C@@H]2O[C@H](CO)CC[C@@H]2O[C@@H]1CCc1ccc(-c2ccccc2)cc1	none (no result: Exocytosis inh, MPTP block, B2AR ag, T cell HTS, V-ATPase pHluor)
CCOC(=O)CCCNC(=O)OC1CC2CC1[C@H]1CCCCN1[C@H]2C (stereo partly drawn)	none (no result: Exocytosis inh, MPTP block, B2AR ag, T cell HTS, V-ATPase pHluor)
COC(=O)c1c(NC(=O)Cc2ccccc2)sc(C)c1C	none
O=C(CCN1CCN(c2ccccc2)CC1)N/N=C/c1ccc(O)c(O)c1O	rCAG binder-1 56 (no result: T cell HTS) | rCAG bind conf 45 | DNA CAG counter 21
COc1ccc(C2CC(=O)N3CN(c4ccc(C)c(Cl)c4)CSC3=C2C#N)cc1 (stereo not drawn)	rCAG binder-1 38 | rCAG bind conf inactive | DNA CAG counter 8.3
Cc1ccc(NC(=O)CSc2nc(O)cc(=O)n2-c2ccc(C)cc2)cc1	rCAG binder-1 42 | rCAG bind conf inactive | DNA CAG counter 6.3
COc1ccc(C(=O)C2(C(=O)NCCO)CC(c3ccccn3)=NO2)cc1 (stereo not drawn)	none (no result: Exocytosis inh, MPTP block, B2AR ag, T cell HTS, V-ATPase pHluor)
Nn1c(SCC(=O)N2CCOCC2)nnc1-c1cc(-c2ccc(F)cc2)n[nH]1	none (no result: Exocytosis inh, MPTP block, B2AR ag, T cell HTS, V-ATPase pHluor)
COc1ccccc1NS(=O)(=O)c1cccc(C(=O)N/N=C/c2ccc(OCC(=O)O)cc2)c1	none
CCOC(=O)Cn1c(=O)oc2cc(S(=O)(=O)NCCc3ccc(C)cc3)ccc21	none
Cc1cc(NS(=O)(=O)c2ccc(NC(=O)CCCOc3ccccc3C)cc2)no1	rCAG binder-1 38 | rCAG bind conf inactive | DNA CAG counter 8.8
Cc1nc2ccc(NS(=O)(=O)c3ccc(F)c(F)c3)cc2s1	none
COc1cc(C2C(C(=O)c3cccs3)=C(O)C(=O)N2c2cc(C)on2)ccc1O (stereo not drawn)	none
CN(CCO)c1nc(N)c2c(N)nc3c(c2c1C#N)CC(=O)N3Cc1cccs1	rCAG binder-1 38 | rCAG bind conf inactive | DNA CAG counter 9.2
CCCCCC(=O)Nc1nc(C)c(-c2csc(Nc3cc(Cl)ccc3OC)n2)s1	rCAG binder-1 39 | rCAG bind conf inactive | DNA CAG counter 13
Cc1ccc(S(=O)(=O)N2[C@@H](c3cccc(Cl)c3)C(C(=O)O)=CC[C@H]2c2ccc3c(c2)OCO3)cc1	rCAG binder-1 67 | rCAG bind conf 69 | DNA CAG counter 31
COc1ccccc1-n1c(SCC(=O)Nc2cccc3ccccc23)nc(O)cc1=O	rCAG binder-1 48 | rCAG bind conf inactive | DNA CAG counter 9.0
C=CCOC(=O)N[C@@H](c1coc2ccccc2c1=O)[C@@H](C)/C=C/CC(=O)OC	none (no result: Exocytosis inh, MPTP block, B2AR ag, T cell HTS, V-ATPase pHluor)
O=S(=O)(NC1=NCCCCC1)c1ccc2sc(NS(=O)(=O)c3ccc4ccccc4c3)nc2c1	rCAG binder-1 56.4 | rCAG bind conf 63.0 | DNA CAG counter 27.7
COc1ccc(OCC(=O)NC(=S)Nc2ccc(S(=O)(=O)Nc3cc(OC)nc(OC)n3)cc2)cc1	rCAG binder-1 52.4 | rCAG bind conf 52.6 | DNA CAG counter 19.7
Cc1ccc(S(=O)(=O)N2[C@@H](c3ccc(Br)cc3)C(C(=O)O)=CC[C@H]2c2ccc3c(c2)OCO3)cc1	rCAG binder-1 67 | rCAG bind conf 60 | DNA CAG counter 23
O=C(O)CCCCCn1c(O)c(C=C2N=c3ccccc3=N2)sc1=S	rCAG binder-1 83 | rCAG bind conf 65 | DNA CAG counter 29 | DNA CAG DR inactive | dCAG DNA bind 2.4 | rCAG binder-2 0.98
CC1CC(C)CN(C(=O)C2CCN(c3cncnc3)CC2)C1 (stereo not drawn)	none (no result: Exocytosis inh, MPTP block, B2AR ag, T cell HTS, V-ATPase pHluor)
Cc1cnc(C(=O)N2CCCC(C(=O)c3ccc(C(C)(C)C)cc3)C2)cn1 (stereo not drawn)	none
Cc1cccc(-n2c(O)c(C=Nc3ccccc3O)c3ccccc3c2=O)n1	none
CC1=NN(c2nc(-c3ccc(C)cc3)cs2)C(=O)C1N=Nc1cccc(O)c1 (stereo not drawn)	rCAG binder-1 37 | rCAG bind conf 49 | DNA CAG counter 22
COc1ccc([C@@H]2CC=C(C(=O)O)[C@H](c3ccc(F)cc3)N2S(=O)(=O)c2ccc(Cl)cc2)cc1	rCAG binder-1 58 | rCAG bind conf 47 | DNA CAG counter 15
COC(=O)C1=C(C)N(Cc2cccc(C(F)(F)F)c2)C(=NCc2cc(OC)c(OC)c(OC)c2)NC1c1cccc(C(F)(F)F)c1 (stereo not drawn)	none (no result: Exocytosis inh, MPTP block, B2AR ag, T cell HTS, V-ATPase pHluor)
CN(C)c1ccc(N=Nc2ccc(S(=O)(=O)O)cc2)c2ccccc12	rCAG binder-1 77 | rCAG bind conf 59 | DNA CAG counter 24
O=C(O)c1ccc(Cl)c2c1C1C=CCC1C(c1ccccn1)N2 (stereo not drawn)	none (no result: Exocytosis inh, MPTP block, B2AR ag, rCAG binder-1, V-ATPase pHluor)
COc1ccc(Nc2nc(-c3ccccc3O)nc3ccccc23)cc1	rCAG binder-1 37.7 | rCAG bind conf inactive | DNA CAG counter 6.9
